Screens (PubChem BioAssay)
In the library only some 2.9% were active in any assay of this set; here they are far more common.
PGC1a acetyl inh: lowers PGC1a acetylation signal in U2OS cells; AlphaScreen anti-acetyl-lysine; with virally co-expressed GCN5 acetyltransferase; inhibition, % at 15.6 µM; 350,000 compounds, 0.17% hits;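 active = every replicate shows inhibition of at least 40%; inconclusive = mean inhibition at least 40% but some replicate below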
Statin myotox sup: suppressors of simvastatin-induced myotoxicity in C2C12 myotubes. ATP luminescence, 48 h; scaled: DMSO 0, geranylgeraniol control 100. rescue of ATP level, % at 7.49 µM. 330,000 compounds, 0.78% hits. AID 602340;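 active = mean ATP rescue above about 67%, or every replicate alone reaching that limit, limit read from the data, passing the limit was not always enough; inconclusive = no clear call, values can overlap the other calls; inactive = mean under the limit and some replicate under it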;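 note: myotubes were challenged with 10 µM simvastatin during compound exposure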
S100A4 inh HTS: S100A4-myosin IIA interaction inhibition; 360,000 compounds, 0.14% hits; inhibition, % at 10.7 µM; AID 652163; S100A4/TAMRA-MyoIIA peptide fluorescence polarization;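 active = mean inhibition of at least 70% across replicates, with every replicate also reaching that level; inconclusive = mean inhibition reaches 70% but some replicates fall short; inactive = mean inhibition below 70%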
Target sequence (P26447 whole entry, looked up): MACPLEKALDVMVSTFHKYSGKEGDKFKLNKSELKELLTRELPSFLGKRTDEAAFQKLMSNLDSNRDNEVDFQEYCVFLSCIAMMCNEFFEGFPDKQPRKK
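Material: S100A4 monomer protein | Medium: HEPES pH 7.2 with CaCl2, KCl, NaCl, DTT, Triton | Reagent: Labelled myosin peptide probe, 5 nM | Doses: One dose per compound | Times: 5 min incubation before reading | Benchmarks: Neutral control DMSO, positive control TFP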
SIRT5 inh: sirtuin-5 (human) deacylase inhibition; Q9NXA8; Purified SirT5, succinyl-peptide AMC, trypsin-coupled fluorescence; inhibition, % at 15 µM; 330,000 compounds, 1.1% hits; AID 652115; in the data active = inhibition above about 15%; inconclusive = no clear call, values can overlap the other calls
Target sequence (Q9NXA8 whole entry, looked up): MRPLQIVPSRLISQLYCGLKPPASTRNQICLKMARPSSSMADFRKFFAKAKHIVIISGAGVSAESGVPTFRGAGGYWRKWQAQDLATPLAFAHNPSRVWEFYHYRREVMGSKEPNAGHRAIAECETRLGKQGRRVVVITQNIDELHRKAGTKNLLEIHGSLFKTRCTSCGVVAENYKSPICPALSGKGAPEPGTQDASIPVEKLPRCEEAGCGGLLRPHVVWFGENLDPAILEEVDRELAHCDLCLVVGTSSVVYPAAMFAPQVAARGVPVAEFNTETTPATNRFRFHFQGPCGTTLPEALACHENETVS
DENV2 CPE rescue: DENV2-induced cell death inhibition; DENV2-infected cells, cytopathic effect rescue, plate reader; CPE inhibition, % at 9.99 µM; 350,000 compounds, 1.7% hits; in the data active = CPE inhibition above about 20%, passing the limit was not always enough; inconclusive = no clear call, values can overlap the other calls; tested in BHK-21 cells
Large screens that a line does not name were inactive; ! = not confirmed by another sample.

C[C@H]1CN([C@@H](C)CO)C(=O)c2cc(NC(=O)Nc3ccccc3)ccc2O[C@H]1CN(C)CC1CCCCC1	none
CC(C(=O)Nc1ccc(F)c(F)c1F)N(C)Cc1cccs1 (stereo unspecified)	SIRT5 inh 16.3
O=C(Nc1nc(-c2ccc3c(c2)OCO3)cs1)C1COc2ccccc2O1 (stereo unspecified)	SIRT5 inh 15.8 (no result: PGC1a acetyl inh)
CCn1cc([N+](=O)[O-])c(C(=O)N2N=C(c3cccc4ccccc34)CC2c2ccccc2O)n1 (stereo unspecified)	Statin myotox sup 79.9 (no result: S100A4 inh HTS, SIRT5 inh, DENV2 CPE rescue)
Cc1c(C(=O)Oc2cccc3ccccc23)cnn1-c1ccccc1	Statin myotox sup 100 (no result: S100A4 inh HTS, SIRT5 inh, DENV2 CPE rescue)
CCOC(=O)c1cnn(-c2ccccc2)c1-n1cccc1	Statin myotox sup 107 (no result: S100A4 inh HTS, SIRT5 inh, DENV2 CPE rescue)
CCC(=O)Nc1ccc2c(c1)OC[C@H](C)N(C(=O)c1ccccn1)C[C@H](C)[C@H](OC)CN(C)C2=O	DENV2 CPE rescue 34.0 (no result: Statin myotox sup)
CCOc1cccc(SCc2noc(C(=O)NCCOC)c2C(=O)O)c1	none (no result: SIRT5 inh)
CCC(=O)Nc1ccc2c(c1)OC[C@H](C)N(C(=O)Cc1ccccn1)C[C@H](C)[C@H](OC)CN(C)C2=O	none
C[C@@H]1CCCCO[C@@H](CN(C)C(=O)Cc2ccccc2)[C@H](C)CN([C@H](C)CO)C(=O)c2cc(NS(=O)(=O)c3cccs3)ccc2O1	DENV2 CPE rescue 61 (no result: Statin myotox sup)
C[C@@H]1CCCCO[C@@H](CN(C)Cc2ccc3c(c2)OCO3)[C@H](C)CN([C@H](C)CO)C(=O)c2cc(NC(=O)NC3CCCCC3)ccc2O1	DENV2 CPE rescue inconclusive (no result: Statin myotox sup)
C[C@H]1CN([C@@H](C)CO)C(=O)c2cc(C#CC3CCCC3)cnc2O[C@@H]1CN(C)S(=O)(=O)c1cccc(F)c1	none
COc1ccc2[nH]c(=O)c(CN(CCc3ccccc3)C(C)=O)cc2c1	Statin myotox sup 114 (no result: S100A4 inh HTS, SIRT5 inh, DENV2 CPE rescue)
O=C(NCC1CCCCC1)[C@@H]1[C@@H](CO)[C@@H]2Cn3c(ccc(-c4cccnc4)c3=O)[C@H]1N2	DENV2 CPE rescue 106 (no result: Statin myotox sup)
O=C([C@@H]1[C@@H](CO)[C@@H]2Cn3c(cccc3=O)[C@H]1N2Cc1ccccc1)N1CCCCC1	DENV2 CPE rescue 50 (no result: PGC1a acetyl inh)
Cc1noc(N)c1C(=O)Nc1ccc(F)c(Cl)c1	Statin myotox sup 130 (no result: S100A4 inh HTS, SIRT5 inh, DENV2 CPE rescue)
O=C(NCc1ccccc1)[C@H]1CCCN1C(=O)[C@H]1CCCN1C(=O)c1cccc(F)c1	none (no result: PGC1a acetyl inh, Statin myotox sup, SIRT5 inh)
C[C@@H]1CN([C@H](C)CO)C(=O)Cc2cc(NC(=O)Nc3ccc(F)cc3)ccc2O[C@H]1CN(C)S(=O)(=O)c1ccc(Cl)cc1	DENV2 CPE rescue 21
CN(C)c1ccc(Cc2ccc(N(C)C)cc2)cc1	none
CCN(CC)c1nc2c(c(=O)[nH]c(=O)n2C)n1Cc1ccccc1	SIRT5 inh 101.6
CCCN1C[C@H](C)[C@@H](OC)CN(C)C(=O)c2cc(NC(=O)c3cnccn3)ccc2OC[C@H]1C	none (no result: S100A4 inh HTS)
CN(C)CC(C(=O)c1ccccc1)c1ccccc1 (stereo unspecified)	PGC1a acetyl inh 138.8 (no result: S100A4 inh HTS, SIRT5 inh, DENV2 CPE rescue)
CN(C)CC(=O)N[C@@H]1CC[C@H](CCNS(=O)(=O)c2ccccc2)O[C@H]1CO	none
O=C(C[C@H]1C[C@H]2c3cc(NC(=O)C4CCOCC4)ccc3O[C@H]2[C@H](CO)O1)NC1CCCCC1	none (no result: SIRT5 inh)
CCCNC(=O)Nc1ccc2c(c1)C(=O)N(C)C[C@@H](OC)[C@@H](C)CN[C@@H](C)CO2	S100A4 inh HTS 111
CSc1ccccc1OCc1cc(C(=O)N2CCc3[nH]cnc3C2c2ccccn2)no1 (stereo unspecified)	DENV2 CPE rescue 49.7 (no result: PGC1a acetyl inh)
CC(C)CC#Cc1ccc2c(c1)O[C@@H](CN(C)Cc1ccccc1F)[C@H](C)CN([C@H](C)CO)S2(=O)=O	SIRT5 inh 22.0
COc1ccccc1NC(=O)/C=C1\NC(=O)CS1	none (no result: PGC1a acetyl inh)
C[C@]12c3[nH]c4ccc(Cl)cc4c3CCN1C(=O)[C@@H](CC(=O)NCCC1=CCCCC1)C[C@@H]2C(=O)N1CCCCC1	none
Cc1cccn2c(=O)c(C=O)c(N3CC(C)OC(C)C3)nc12 (stereo unspecified)	none (no result: Statin myotox sup)
Cc1ccc(-c2ccc([C@@H]3[C@@H](CO)N4CCCCN(C(=O)Nc5cccc(F)c5)C[C@@H]34)cc2)cc1	SIRT5 inh 18 (no result: Statin myotox sup)
Cc1noc(C)c1NC(=O)Nc1ccc2c(c1)C(=O)N([C@@H](C)CO)C[C@H](C)[C@H](CN(C)Cc1ccc(Cl)c(Cl)c1)O2	none
CCNC(=O)C[C@@H]1CC[C@@H]2[C@H](COc3ccc(NC(=O)Cc4ccccc4)cc3C(=O)N2C)O1	DENV2 CPE rescue 27.1
O=C(c1cccnc1)N1C[C@H]2[C@@H](c3ccccc31)[C@H](CO)N2C(=O)Nc1ccc(F)cc1	DENV2 CPE rescue 67.1
C[C@H](CO)N1C[C@H](C)[C@H](CN(C)Cc2ccc(-c3ccccc3)cc2)Oc2c(NC(=O)NC3CCCCC3)cccc2C1=O	none
CSc1ncc(Cl)c(C(=O)Nc2ccccc2C)n1	none (no result: PGC1a acetyl inh)
C[C@H](CO)N1C[C@H](C)[C@@H](CN(C)C(=O)Cc2cccnc2)Oc2ncc(C3=CCCCC3)cc2C1=O	none
Cc1ccccc1-c1ccc([C@@H]2[C@H](CO)N3CCCCN(C(=O)Nc4cccc(F)c4)C[C@@H]23)cc1	DENV2 CPE rescue 38
CC(=O)Nc1ccc2c(c1)C(=O)N(C)[C@@H]1CC[C@H](CC(=O)NCc3ccc(F)cc3)O[C@@H]1CO2	none
CN1CCCCN2[C@@H](CO)[C@H](c3ccc(-c4ccccc4)cc3)[C@@H]2C1	DENV2 CPE rescue 32
O=C(NCC[C@H]1CC[C@@H](NC(=O)C2CC2)[C@@H](CO)O1)c1ccc(F)cc1	DENV2 CPE rescue inconclusive
Cc1ccc([C@H]2C[C@H](n3cc(COC(=O)c4ccccc4)nn3)[C@@H](O)CN2C(=O)C2CCCCC2)cc1	DENV2 CPE rescue 52
CN(C)C(=O)c1cccc(-c2ccc(C3[C@H]4CNC[C@@H]3N4Cc3cc(F)ccc3F)cc2)c1 (stereo partly specified)	DENV2 CPE rescue 82! (no result: PGC1a acetyl inh, Statin myotox sup)
COC(=O)[C@]12C[C@H](CC(=O)N3CCN(C(=O)C4CC4)CC3)C(=O)N(CCC3=CCCCC3)C1=C[C@H](C(C)(C)C)O[C@@H]2C	none (no result: PGC1a acetyl inh, Statin myotox sup, SIRT5 inh)
CC(=O)Nc1ccc(C(=O)N2CCN(C(=O)c3ccco3)CC2)cc1	SIRT5 inh 16.6 (no result: DENV2 CPE rescue)
C[C@@H]1CN([C@@H](C)CO)C(=O)c2cc(NC(=O)Nc3cccc4ccccc34)ccc2O[C@H]1CN(C)CC1CCCCC1	DENV2 CPE rescue 34.0
CCOc1ccccc1NC(=O)C(CC)Sc1nc2ccncc2[nH]1 (stereo unspecified)	none
CCCNC(=O)C[C@@H]1CC[C@H]2[C@@H](COC[C@H](O)CN2C(=O)C2CCOCC2)O1	none
CO[C@H]1CN(C)C(=O)c2cc(NS(=O)(=O)c3ccc(F)cc3)ccc2OC[C@@H](C)NC[C@H]1C	none
COc1cc(/C=C/C(=O)O)cc(S(=O)(=O)Nc2cccc(S(=O)(=O)N3CCOCC3)c2)c1OC	SIRT5 inh 22
